Test results published in ChEMBL document CHEMBL1157762, “Sequence inversion and phenylalanine surrogates at the beta-turn enhance the antibiotic activity of gramicidin S” (J Med Chem, 2010).
Converted amounts (≈) assume the structure as drawn. Where a SMILES comes first, the peptide text is derived from it.

Tests used:
[1] = system: Listeria monocytogenes; experiment: Antibacterial activity against Listeria monocytogenes CECT 4032 after 24 hrs by turbidimetry; assay type: functional; conditions: CECT 4032, 24 h
How it was run: (§1)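 Frozen stocks thawed and grown two days in cation-adjusted Mueller-Hinton II broth at 37 °C. Exponential-phase cells washed twice in PBS pH 7.0 and resuspended in the same broth at 5 × 10^5 CFU/mL. Incubated 24 h at 37 °C with peptide, growth read by turbidity at 600 nm. Two experiments, triplicate samples. MIC50 taken as lowest concentration giving 50% growth inhibition versus untreated control.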

[2] = Therapeutic index, ratio of HC50 for sheep erythrocytes to MIC50 for polymyxin E-resistant Acinetobacter baumannii ATCC 19606
[3] = system: Staphylococcus aureus; experiment: Antibacterial activity against Staphylococcus aureus CECT 240 after 24 hrs by turbidimetry; assay type: functional; conditions: CECT 240, 24 h; how it was run: as §1

| Structure (SMILES) | MIC50 [1] [µM] | selectivity ratio [2] | MIC50 [3] [µM] |
| --- | --- | --- | --- |
| CC(C)C[C@@H]1NC(=O)[C@H](CCCN)NC(=O)[C@H](C(C)C)NC(=O)[C@H](C2c3ccccc3-c3ccccc32)NC(=O)[C@H]2CCCN2C(=O)[C@H](CC(C)C)NC(=O)[C@H](CCCN)NC(=O)[C@H](C(C)C)NC(=O)[C@H](C2c3ccccc3-c3ccccc32)NC(=O)[C@H]2CCCN2C1=O (HELM PEPTIDE1{L.[dP].[O=C([C@@H](N[*:1])C1c2ccccc2-c2ccccc21)[*:2]].V.[Orn].L.[dP].[O=C([C@@H](N[*:1])C1c2ccccc2-c2ccccc21)[*:2]].V.[Orn]}$PEPTIDE1,PEPTIDE1,1:R1-10:R2$$$V2.0) | 2.2 (≈ 2.84 µg/mL) | 0.1 |  |
| CC(C)C[C@@H]1NC(=O)[C@H](CCCN)NC(=O)[C@H](C(C)C)NC(=O)[C@@H]2Cc3ccccc3CN2C(=O)[C@H]2CCCN2C(=O)[C@H](CC(C)C)NC(=O)[C@H](CCCN)NC(=O)[C@H](C(C)C)NC(=O)[C@@H]2Cc3ccccc3CN2C(=O)[C@H]2CCCN2C1=O (HELM PEPTIDE1{L.[dP].[Tic].V.[Orn].L.[dP].[Tic].V.[Orn]}$PEPTIDE1,PEPTIDE1,1:R1-10:R2$$$V2.0) |  |  | 2.4 (≈ 2.8 µg/mL) |
